# This is a sample that favours compounds with a hit; in the whole collection about 12% have one here.
# Lmaj promast: Leishmania major promastigote growth inhibition. Leishmania major promastigotes, resazurin fluorescence viability. inhibition, % at 10 µM. 200,000 tested, 9% active;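 note: promastigotes grown with compound for 44 hours at 28 °C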
# Rad51 HR inh: blocks human Rad51 in homologous recombination | Q06609 | hRad51 DNA strand exchange, fluorescence dequenching | inhibition, % at 10 µM | 200,000 tested, 0.085% active;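 active = inhibition above 40% at the single screening dose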;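 note: 0% = DMSO control wells and 100% = blanks with heterologous ssDNA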
#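 Material: human Rad51–ssDNA filaments; Probe or stimulus: labelled 47-mer dsDNA for strand exchange; Doses: single 10 µM dose; Incubation: 37 °C 15-min filament assembly, 30-min compound preincubation, 15-min exchange; Technique: FRET fluorescence dequenching, excitation 485 nm, emission 520 nm; Measure: Fluorescence-based percent inhibition, control- and blank-normalised; Benchmarks: plate control and blank wells.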
# Arbovirus inh: blocks arbovirus infection; arbovirus infection cell-based antiviral screen; inhibition, % at 10 µM; 200,000 tested, 0.37% active; in the data active = inhibition above about 30%
# Wee1 stabilizer: human Wee1 degradation inhibition, primary screen | P30291 | HeLa Luc-Wee1K328M stability, luciferase luminescence; 100% = proteasome inhibitor MG132 effect | reporter increase, % at 5 µM | 220,000 tested, 1.2% active | AID 1321;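 active = activation above the mean of all tested compounds plus 3 SD, set per screening run, cut at about 8.8% in these data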;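 note: cells exposed to compound for 20 h before luminescence read; 0% = DMSO alone and 100% = MG132 at 30 µM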
# Target sequence (P30291 whole entry K328M): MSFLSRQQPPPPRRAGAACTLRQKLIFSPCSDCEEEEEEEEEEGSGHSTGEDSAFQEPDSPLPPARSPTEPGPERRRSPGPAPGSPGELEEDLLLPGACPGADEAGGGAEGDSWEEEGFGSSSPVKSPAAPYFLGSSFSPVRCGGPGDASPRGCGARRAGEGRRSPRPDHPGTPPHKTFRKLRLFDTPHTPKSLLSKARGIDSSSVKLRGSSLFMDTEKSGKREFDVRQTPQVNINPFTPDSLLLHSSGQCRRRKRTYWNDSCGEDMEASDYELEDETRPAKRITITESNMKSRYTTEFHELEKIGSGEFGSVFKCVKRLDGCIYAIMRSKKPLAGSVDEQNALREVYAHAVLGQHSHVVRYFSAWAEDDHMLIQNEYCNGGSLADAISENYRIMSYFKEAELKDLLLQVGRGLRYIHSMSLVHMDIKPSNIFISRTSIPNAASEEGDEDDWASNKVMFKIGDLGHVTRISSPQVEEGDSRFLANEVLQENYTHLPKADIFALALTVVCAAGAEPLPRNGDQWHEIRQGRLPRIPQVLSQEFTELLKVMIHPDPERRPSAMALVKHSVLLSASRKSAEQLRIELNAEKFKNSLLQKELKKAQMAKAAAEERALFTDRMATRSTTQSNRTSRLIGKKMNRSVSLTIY
# PKD1 inh: PKD1 (human) kinase inhibition | Q15139 | PKD1 kinase fluorescence polarization assay | inhibition, % (no concentration beside the values) | 200,000 tested, 0.056% active | AID 797
# CHOP inhibitor: blocks CHOP induction under ER stress; CHO-K1 CHOP-promoter luciferase, tunicamycin-induced, 15-18 h; inhibition, % at 10 µM; 220,000 tested, 3.8% active; AID 2732;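 active = compounds that reduced the stress-induced luciferase reporter signal by more than about 70% of percent inhibition, limit read from the data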;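 note: 0% = tunicamycin plus vehicle and 100% = wells without tunicamycin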
# The depositor's hits bear a star; . = not tested or not shown. Cut-off read from the data, not from the text of the source, unless noted: active = inhibition above about 50%; inactive = the rest.
SMILES,Lmaj promast,Rad51 HR inh,Arbovirus inh,Wee1 stabilizer,PKD1 inh,CHOP inhibitor
CSCCC(NC(=O)c1ccccc1)C(=O)Nc1ccc(NC(C)=O)cc1 (stereo unspecified),55*,1,1,1,-3,-1
c1ccc(Nc2nn[nH]n2)cc1,-8,-4,1,2,-22,82*
Cc1cc(C)nc(SC2=CS(=O)(=O)c3ccccc32)n1,20,-7,-9,0,0,-30
Cc1ccc(CN2C(=O)N/C(=C\c3ccc(-c4ccc(C(=O)O)cc4C)o3)C2=O)cc1,.,7,.,0,.,26
Cn1c(N/N=C2\CCCc3ccccc32)nc2c1c(=O)n(Cc1ccc(F)cc1)c(=O)n2C,17,-16,-1,0,-11,83*
CCOC(=O)CC(=O)CSc1nc2ccc(OC)cc2cc1C,-3,.,-6,-1,-9,50
CCN1CCCC1Cn1cnc2c([nH]c3ccc(C)cc32)c1=O (stereo unspecified),52*,.,4,0,4,-16
CC(C)c1onc(C(=O)NC2CCCCC2)c1[N+](=O)[O-],-1,.,15,-1,-2,-12
C=CCN(CC=C)CCOc1ccc2ccccc2c1,41,16,8,-1,1,15
COc1ccc(-c2csc(Cc3nnc4n3CCCCC4)n2)cc1OC,60*,-3,6,2,9,26
Cc1ccc(OCC(=O)Nc2ccc(-c3nc4ncccc4o3)cc2)c(C)c1,39,-3,-2,3,-3,84*
COc1ccc(S(=O)(=O)N(C(=O)c2ccco2)c2cc3sc(=O)oc3c3ccccc23)cc1,99*,-1,-32,-1,-6,85*
O=C(CCC1CCCC1)N1CCC(N2CCN(c3ccccc3)CC2)CC1,93*,-4,-8,2,-8,27
Cc1nc([N+](=O)[O-])c(NCCO)n1Cc1ccccc1,0,3,7,1,-5,11
Cc1c(Nc2cc(Cl)c3nonc3c2[N+](=O)[O-])c(=O)n(-c2ccccc2)n1C,79*,25,-32,4,1,108*
NC(=O)CSc1nnc(Cc2ccc3c(c2)OCO3)o1,-7,-2,1,-2,-1,2
CSc1cccc(CN2CCN(CCC(C)C)C(CCO)C2)c1 (stereo unspecified),79*,20,-7,-3,-2,11
CCOC(=O)c1c(C)n(C)c2ccc(OCC(O)CN3C(=O)c4ccccc4S3(=O)=O)cc12 (stereo unspecified),-4,1,4,0,-7,31
CCCCC(O)CN1CCC(c2ccccc2)CC1 (stereo unspecified),93*,4,-6,7,3,59
CCN(C(=O)COC(=O)c1cc(-c2ccc3cc(OC)ccc3c2)nc2ccccc12)C1CCS(=O)(=O)C1 (stereo unspecified),98*,-8,-8,1,-10,17
c1ccc(CCNc2nc(-c3ccccn3)nc3ccccc23)cc1,.,2,.,1,.,81*
CCN(C(=O)c1cc2c(=O)[nH]c3ccc(C)cc3c2s1)c1ccccc1C,.,6,.,3,.,96*
CCCn1nnc(NC(=O)c2ccc3c(c2)OCO3)n1,.,-7,.,7,.,-8
COc1ccc(OC)c(N(CC(=O)N2CCN(c3cc(Cl)ccc3C)CC2)S(C)(=O)=O)c1,7,-4,41*,0,-5,0
COc1ccc(-c2ccc(CO)o2)cc1N,-7,10,-7,-1,-1,-3
SMILES,Lmaj promast,Rad51 HR inh,Arbovirus inh,Wee1 stabilizer,PKD1 inh,CHOP inhibitor
COc1cc(NC(=S)N2CCC(C(N)=O)CC2)c(OC)cc1Cl,-6,10,2,1,-7,-10
CC(/C=C/c1ccc(N(C)C)cc1)=N/N=C1/NC(=O)CC(C(=O)Nc2ccc(Cl)cc2)S1 (stereo unspecified),-2,3,2,2,3,71*
COc1cc(CN2CCC(C(=O)N3CCC(C)CC3)CC2)cc(Br)c1O,82*,-7,4,-4,-7,-4
N#Cc1c(-c2ccccc2)ccn(Cc2cccc(Cl)c2)c1=O,-1,1,3,0,22,16
CC(=O)Nc1nc(-c2ccc(Cl)cc2)ns1,0,-5,19,5,4,-8
COCCSc1ccccc1C(=O)N1CCc2ccccc2C1,-5,1,8,1,5,8

# Source: PubChem (several laboratories)
